Measurements from ChEMBL document CHEMBL3872218, “Synthesis and T-type calcium channel-blocking effects of aryl(1,5-disubstituted-pyrazol-3-yl)methyl sulfonamides for neuropathic pain treatment” (Eur J Med Chem, 2016).

What was measured:
[1] = molecular target: T1, Voltage-dependent T-type calcium channel subunit alpha-1H (Homo sapiens, UniProt O95180); assay: Inhibition of Cav3.2 alpha1H (unknown origin) expressed in HEK293 cells assessed as decrease in KCl-induced depolarization mediated intracellular Ca2+ level at 10 uM by fluo3/AM based high throughput screening assay relative to control; assay type: cell-based
How it was run: (§1)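 HEK293 cells stably expressing Cav3.1 or Cav3.2 plated at 4 × 10⁴ cells/well and used the next day. Loaded 60 min at room temperature with […] fluo3/AM plus 0.001% Pluronic F-127 in HEPES-buffered saline (1.8 mM CaCl₂, pH 7.4). Ca²⁺ fluorescence read on FDSS6000 as % inhibition, compound at […].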

[2] = molecular target: T2, Voltage-dependent T-type calcium channel subunit alpha-1G (Homo sapiens, UniProt O43497); assay: Inhibition of Cav3.1 alpha1G (unknown origin) expressed in HEK293 cells assessed as decrease in KCl-induced depolarization mediated intracellular Ca2+ level at 10 uM by fluo3/AM based high throughput screening assay relative to control; assay type: cell-based; how it was run: as §1
Rattus norvegicus [3] = assay: Antineuropathic pain activity in rat spinal nerve ligation model assessed as effect on cold allodynia by measuring frequency of paw withdrawal at 100 mg/kg, po measured at 1 hr relative to gabapentin; assay type: functional
How it was run: (§2)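 Spinal nerve ligation rats tested 2 weeks after nerve surgery, 100 mg/kg oral, n = 4 per group. Behaviour re-tested at 1, 3 and 5 h after dosing. Mechanical allodynia: von Frey filament applied five times, every 3–4 s, to the hind paw on a wire mesh floor. Cold allodynia: acetone applied to the plantar hind paw on a metal mesh floor.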

Rattus norvegicus [4] = assay: Antineuropathic pain activity in rat spinal nerve ligation model assessed as effect on cold allodynia by measuring frequency of paw withdrawal at 100 mg/kg, po measured at 3 hrs relative to gabapentin; assay type: functional; how it was run: as §2
Rattus norvegicus [5] = assay: Antineuropathic pain activity in rat spinal nerve ligation model assessed as effect on mechanical allodynia by measuring frequency of paw withdrawal at 100 mg/kg, po measured at 3 hrs relative to control; assay type: functional; how it was run: as §2
Rattus norvegicus [6] = assay: Antineuropathic pain activity in rat spinal nerve ligation model assessed as effect on mechanical allodynia by measuring frequency of paw withdrawal at 100 mg/kg, po measured at 5 hrs relative to gabapentin; assay type: functional; how it was run: as §2
Rattus norvegicus [7] = assay: Antineuropathic pain activity in rat spinal nerve ligation model assessed as effect on mechanical allodynia by measuring frequency of paw withdrawal at 100 mg/kg, po measured at 5 hrs relative to control; assay type: functional; how it was run: as §2
Rattus norvegicus [8] = assay: Antineuropathic pain activity in rat spinal nerve ligation model assessed as effect on mechanical allodynia by measuring frequency of paw withdrawal at 100 mg/kg, po measured at 1 hr relative to control; assay type: functional; how it was run: as §2
Rattus norvegicus [9] = assay: Antineuropathic pain activity in rat spinal nerve ligation model assessed as effect on cold allodynia by measuring frequency of paw withdrawal at 100 mg/kg, po measured at 3 hrs relative to control; assay type: functional; how it was run: as §2
Rattus norvegicus [10] = assay: Antineuropathic pain activity in rat spinal nerve ligation model assessed as effect on mechanical allodynia by measuring frequency of paw withdrawal at 100 mg/kg, po measured at 3 hrs relative to gabapentin; assay type: functional; how it was run: as §2
Rattus norvegicus [11] = assay: Antineuropathic pain activity in rat spinal nerve ligation model assessed as effect on cold allodynia by measuring frequency of paw withdrawal at 100 mg/kg, po measured at 5 hrs relative to gabapentin; assay type: functional; how it was run: as §2
Rattus norvegicus [12] = assay: Antineuropathic pain activity in rat spinal nerve ligation model assessed as effect on mechanical allodynia by measuring frequency of paw withdrawal at 100 mg/kg, po measured at 1 hr relative to gabapentin; assay type: functional; how it was run: as §2
Rattus norvegicus [13] = assay: Antineuropathic pain activity in rat spinal nerve ligation model assessed as effect on cold allodynia by measuring frequency of paw withdrawal at 100 mg/kg, po measured at 1 hr relative to control; assay type: functional; how it was run: as §2
Rattus norvegicus [14] = assay: Antineuropathic pain activity in rat spinal nerve ligation model assessed as effect on cold allodynia by measuring frequency of paw withdrawal at 100 mg/kg, po measured at 5 hrs relative to control; assay type: functional; how it was run: as §2
[15] = molecular target: Voltage-gated inwardly rectifying potassium channel KCNH2 (Homo sapiens, UniProt Q12809); assay: Inhibition of human ERG expressed in CHOK1 cells by whole-cell patch clamp method; assay type: cell-based, CHO-K1
Homo sapiens = species on record: Homo sapiens; assay: Inhibition of N-type Ca2+ channel (unknown origin) at 10 uM by whole-cell patch clamp method relative to control
Rattus norvegicus [16] = assay: Poteny index, ratio of test compound to gabapentin antineuropathic pain activity in rat spinal nerve ligation model assessed as effect on mechanical allodynia by measuring frequency of paw withdrawal at 100 mg, po measured after 1 hr; assay type: functional
[17] = molecular target: T2, Voltage-dependent T-type calcium channel subunit alpha-1G; assay: Inhibition of Cav3.1 alpha1G (unknown origin) expressed in HEK293 cells by whole-cell patch clamp method; assay type: cell-based
How it was run: (§3)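 Whole-cell patch clamp on HEK293 cells expressing Cav3.1 or Cav3.2. T-type currents evoked every 15 s by a 50-ms step from −100 mV to −30 mV. External solution (mM): 140 NaCl, 2 CaCl₂, 10 HEPES, 10 glucose, pH 7.4.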

[18] = molecular target: T1, Voltage-dependent T-type calcium channel subunit alpha-1H; assay: Inhibition of Cav3.2 alpha1H (unknown origin) expressed in HEK293 cells by whole-cell patch clamp method; assay type: cell-based; how it was run: as §3
CYP2D6 = CYP2D6 (Homo sapiens, UniProt P10635); assay: Inhibition of human CYP2D6 assessed as remaining activity at 10 uM using vivid CYP450 substrate measured after 15 mins by fluorescence assay relative to quinidine; assay type: ADME; settings: probe vivid CYP450 substrate, read-out: Activity
How it was run: (§4)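 Vivid fluorescence CYP assay: test compound at […] in water, mixed with BACULOSOMES master pre-mix and regeneration system, preincubated 15 min at 37 °C. Reaction started with Vivid substrate and NADPH. Remaining activity read by fluorescence as % of control, triplicate, mean ± SD. Isoform-specific reference inhibitors: α-naphthoflavone (1A2), sulfaphenazole (2C9), quinidine (2D6), ketoconazole (3A4).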

[19] = Metabolic stability in human liver microsomes assessed as compound remaining at 1 uM in presence of NADPH as cofactor by LC-MS/MS method; assay type: ADME; settings: read-out: Stability
How it was run: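 Pooled mixed-gender human liver microsomes incubated with compound at 37 °C with NADPH as cofactor. Result given as % parent compound remaining.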

CYP2C9 = CYP2C9 (Homo sapiens, UniProt P11712); assay: Inhibition of human CYP2C9 assessed as remaining activity at 10 uM using vivid CYP450 substrate measured after 15 mins by fluorescence assay relative to sulfaphenazol; assay type: ADME; settings: probe vivid CYP450 substrate, read-out: Activity; how it was run: as §4
CYP3A4 = CYP3A4 (Homo sapiens, UniProt P08684); assay: Inhibition of human CYP3A4 assessed as remaining activity at 10 uM using vivid CYP450 substrate measured after 15 mins by fluorescence assay relative to ketoconazole; assay type: ADME; settings: probe vivid CYP450 substrate, read-out: Activity; how it was run: as §4
CYP1A2 = molecular target: T3, CYP1A2 (Homo sapiens, UniProt P05177); assay: Inhibition of human CYP1A2 assessed as remaining activity at 10 uM using vivid CYP450 substrate measured after 15 mins by fluorescence assay relative to alpha-naphthoflavon; assay type: ADME; settings: probe vivid CYP450 substrate, read-out: Activity; how it was run: as §4
T3 sequence (P05177 whole entry): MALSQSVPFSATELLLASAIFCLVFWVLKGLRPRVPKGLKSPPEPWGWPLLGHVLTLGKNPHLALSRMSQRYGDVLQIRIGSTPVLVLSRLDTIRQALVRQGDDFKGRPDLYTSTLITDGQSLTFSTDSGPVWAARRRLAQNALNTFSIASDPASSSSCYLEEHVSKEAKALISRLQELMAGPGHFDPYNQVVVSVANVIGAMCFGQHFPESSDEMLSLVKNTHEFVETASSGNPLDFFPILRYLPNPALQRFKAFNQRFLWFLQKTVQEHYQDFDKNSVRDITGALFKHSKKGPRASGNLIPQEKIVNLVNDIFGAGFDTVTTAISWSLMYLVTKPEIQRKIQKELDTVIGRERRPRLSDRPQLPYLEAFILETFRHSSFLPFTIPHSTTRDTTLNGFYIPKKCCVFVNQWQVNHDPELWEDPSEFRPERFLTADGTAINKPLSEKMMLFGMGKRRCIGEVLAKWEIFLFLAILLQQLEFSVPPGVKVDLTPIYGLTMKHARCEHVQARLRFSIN

Rattus norvegicus [20] = assay: Poteny index, ratio of test compound to mibefradil antineuropathic pain activity in rat spinal nerve ligation model assessed as effect on mechanical allodynia by measuring frequency of paw withdrawal at 100 mg, po measured after 1 hr; assay type: functional

T2 sequence (O43497 whole entry): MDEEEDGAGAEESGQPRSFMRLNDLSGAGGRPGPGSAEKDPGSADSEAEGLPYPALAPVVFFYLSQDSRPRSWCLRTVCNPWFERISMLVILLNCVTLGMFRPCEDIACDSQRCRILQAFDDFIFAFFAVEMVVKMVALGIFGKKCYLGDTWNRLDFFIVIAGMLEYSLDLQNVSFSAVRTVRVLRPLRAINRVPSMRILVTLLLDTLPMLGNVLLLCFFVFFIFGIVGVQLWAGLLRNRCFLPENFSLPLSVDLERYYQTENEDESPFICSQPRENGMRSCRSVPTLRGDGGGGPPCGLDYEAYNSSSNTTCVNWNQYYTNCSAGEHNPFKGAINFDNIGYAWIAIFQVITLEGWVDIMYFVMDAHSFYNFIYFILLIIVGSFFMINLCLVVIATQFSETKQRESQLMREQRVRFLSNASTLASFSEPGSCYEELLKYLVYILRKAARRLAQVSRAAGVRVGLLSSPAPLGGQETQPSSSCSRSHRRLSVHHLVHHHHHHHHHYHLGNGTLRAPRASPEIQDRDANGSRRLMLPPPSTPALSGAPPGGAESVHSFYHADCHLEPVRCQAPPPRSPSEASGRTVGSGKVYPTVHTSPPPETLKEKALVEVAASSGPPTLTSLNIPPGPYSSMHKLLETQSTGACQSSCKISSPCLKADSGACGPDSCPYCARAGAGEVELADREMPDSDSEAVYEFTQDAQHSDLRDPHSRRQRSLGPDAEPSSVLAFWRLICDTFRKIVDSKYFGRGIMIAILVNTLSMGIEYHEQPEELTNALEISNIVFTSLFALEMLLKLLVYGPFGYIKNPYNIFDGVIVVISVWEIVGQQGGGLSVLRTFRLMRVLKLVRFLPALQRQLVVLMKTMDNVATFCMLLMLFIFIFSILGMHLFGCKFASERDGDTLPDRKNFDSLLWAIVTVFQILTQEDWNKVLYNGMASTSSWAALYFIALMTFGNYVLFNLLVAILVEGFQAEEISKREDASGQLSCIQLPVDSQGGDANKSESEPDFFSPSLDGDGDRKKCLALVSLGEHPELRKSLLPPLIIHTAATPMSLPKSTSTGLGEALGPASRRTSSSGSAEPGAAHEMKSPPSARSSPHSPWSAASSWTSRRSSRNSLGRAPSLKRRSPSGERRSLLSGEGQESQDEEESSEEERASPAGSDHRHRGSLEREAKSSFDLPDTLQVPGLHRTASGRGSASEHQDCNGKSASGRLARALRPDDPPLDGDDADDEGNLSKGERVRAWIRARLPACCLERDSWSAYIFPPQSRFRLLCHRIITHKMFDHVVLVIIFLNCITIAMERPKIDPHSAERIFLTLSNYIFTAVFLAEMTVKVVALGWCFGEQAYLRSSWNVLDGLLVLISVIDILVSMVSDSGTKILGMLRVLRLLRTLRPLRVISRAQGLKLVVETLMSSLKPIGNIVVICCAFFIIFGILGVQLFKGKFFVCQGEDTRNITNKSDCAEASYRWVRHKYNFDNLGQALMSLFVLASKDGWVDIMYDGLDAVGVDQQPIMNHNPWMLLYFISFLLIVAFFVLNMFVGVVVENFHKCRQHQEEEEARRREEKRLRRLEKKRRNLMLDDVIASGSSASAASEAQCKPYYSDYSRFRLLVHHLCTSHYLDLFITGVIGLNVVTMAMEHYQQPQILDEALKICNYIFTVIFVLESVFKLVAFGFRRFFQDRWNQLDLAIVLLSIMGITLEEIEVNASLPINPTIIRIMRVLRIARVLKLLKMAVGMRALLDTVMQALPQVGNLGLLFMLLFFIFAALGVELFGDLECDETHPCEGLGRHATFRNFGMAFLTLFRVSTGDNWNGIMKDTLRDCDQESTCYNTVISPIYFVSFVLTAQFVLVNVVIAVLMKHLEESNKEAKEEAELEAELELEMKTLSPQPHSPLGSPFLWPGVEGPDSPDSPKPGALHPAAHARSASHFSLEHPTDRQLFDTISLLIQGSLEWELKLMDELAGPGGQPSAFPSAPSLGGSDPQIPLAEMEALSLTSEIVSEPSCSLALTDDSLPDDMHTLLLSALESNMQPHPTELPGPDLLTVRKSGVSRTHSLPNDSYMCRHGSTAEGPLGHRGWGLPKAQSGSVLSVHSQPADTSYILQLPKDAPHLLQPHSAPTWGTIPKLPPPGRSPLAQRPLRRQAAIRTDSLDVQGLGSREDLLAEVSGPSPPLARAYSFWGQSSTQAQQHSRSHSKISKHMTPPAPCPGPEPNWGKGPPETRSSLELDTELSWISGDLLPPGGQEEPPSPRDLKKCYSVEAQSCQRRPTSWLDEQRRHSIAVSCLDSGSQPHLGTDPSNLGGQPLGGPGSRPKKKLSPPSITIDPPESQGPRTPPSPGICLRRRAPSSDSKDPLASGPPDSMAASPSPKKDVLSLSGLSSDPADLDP
T1 sequence (O95180 whole entry): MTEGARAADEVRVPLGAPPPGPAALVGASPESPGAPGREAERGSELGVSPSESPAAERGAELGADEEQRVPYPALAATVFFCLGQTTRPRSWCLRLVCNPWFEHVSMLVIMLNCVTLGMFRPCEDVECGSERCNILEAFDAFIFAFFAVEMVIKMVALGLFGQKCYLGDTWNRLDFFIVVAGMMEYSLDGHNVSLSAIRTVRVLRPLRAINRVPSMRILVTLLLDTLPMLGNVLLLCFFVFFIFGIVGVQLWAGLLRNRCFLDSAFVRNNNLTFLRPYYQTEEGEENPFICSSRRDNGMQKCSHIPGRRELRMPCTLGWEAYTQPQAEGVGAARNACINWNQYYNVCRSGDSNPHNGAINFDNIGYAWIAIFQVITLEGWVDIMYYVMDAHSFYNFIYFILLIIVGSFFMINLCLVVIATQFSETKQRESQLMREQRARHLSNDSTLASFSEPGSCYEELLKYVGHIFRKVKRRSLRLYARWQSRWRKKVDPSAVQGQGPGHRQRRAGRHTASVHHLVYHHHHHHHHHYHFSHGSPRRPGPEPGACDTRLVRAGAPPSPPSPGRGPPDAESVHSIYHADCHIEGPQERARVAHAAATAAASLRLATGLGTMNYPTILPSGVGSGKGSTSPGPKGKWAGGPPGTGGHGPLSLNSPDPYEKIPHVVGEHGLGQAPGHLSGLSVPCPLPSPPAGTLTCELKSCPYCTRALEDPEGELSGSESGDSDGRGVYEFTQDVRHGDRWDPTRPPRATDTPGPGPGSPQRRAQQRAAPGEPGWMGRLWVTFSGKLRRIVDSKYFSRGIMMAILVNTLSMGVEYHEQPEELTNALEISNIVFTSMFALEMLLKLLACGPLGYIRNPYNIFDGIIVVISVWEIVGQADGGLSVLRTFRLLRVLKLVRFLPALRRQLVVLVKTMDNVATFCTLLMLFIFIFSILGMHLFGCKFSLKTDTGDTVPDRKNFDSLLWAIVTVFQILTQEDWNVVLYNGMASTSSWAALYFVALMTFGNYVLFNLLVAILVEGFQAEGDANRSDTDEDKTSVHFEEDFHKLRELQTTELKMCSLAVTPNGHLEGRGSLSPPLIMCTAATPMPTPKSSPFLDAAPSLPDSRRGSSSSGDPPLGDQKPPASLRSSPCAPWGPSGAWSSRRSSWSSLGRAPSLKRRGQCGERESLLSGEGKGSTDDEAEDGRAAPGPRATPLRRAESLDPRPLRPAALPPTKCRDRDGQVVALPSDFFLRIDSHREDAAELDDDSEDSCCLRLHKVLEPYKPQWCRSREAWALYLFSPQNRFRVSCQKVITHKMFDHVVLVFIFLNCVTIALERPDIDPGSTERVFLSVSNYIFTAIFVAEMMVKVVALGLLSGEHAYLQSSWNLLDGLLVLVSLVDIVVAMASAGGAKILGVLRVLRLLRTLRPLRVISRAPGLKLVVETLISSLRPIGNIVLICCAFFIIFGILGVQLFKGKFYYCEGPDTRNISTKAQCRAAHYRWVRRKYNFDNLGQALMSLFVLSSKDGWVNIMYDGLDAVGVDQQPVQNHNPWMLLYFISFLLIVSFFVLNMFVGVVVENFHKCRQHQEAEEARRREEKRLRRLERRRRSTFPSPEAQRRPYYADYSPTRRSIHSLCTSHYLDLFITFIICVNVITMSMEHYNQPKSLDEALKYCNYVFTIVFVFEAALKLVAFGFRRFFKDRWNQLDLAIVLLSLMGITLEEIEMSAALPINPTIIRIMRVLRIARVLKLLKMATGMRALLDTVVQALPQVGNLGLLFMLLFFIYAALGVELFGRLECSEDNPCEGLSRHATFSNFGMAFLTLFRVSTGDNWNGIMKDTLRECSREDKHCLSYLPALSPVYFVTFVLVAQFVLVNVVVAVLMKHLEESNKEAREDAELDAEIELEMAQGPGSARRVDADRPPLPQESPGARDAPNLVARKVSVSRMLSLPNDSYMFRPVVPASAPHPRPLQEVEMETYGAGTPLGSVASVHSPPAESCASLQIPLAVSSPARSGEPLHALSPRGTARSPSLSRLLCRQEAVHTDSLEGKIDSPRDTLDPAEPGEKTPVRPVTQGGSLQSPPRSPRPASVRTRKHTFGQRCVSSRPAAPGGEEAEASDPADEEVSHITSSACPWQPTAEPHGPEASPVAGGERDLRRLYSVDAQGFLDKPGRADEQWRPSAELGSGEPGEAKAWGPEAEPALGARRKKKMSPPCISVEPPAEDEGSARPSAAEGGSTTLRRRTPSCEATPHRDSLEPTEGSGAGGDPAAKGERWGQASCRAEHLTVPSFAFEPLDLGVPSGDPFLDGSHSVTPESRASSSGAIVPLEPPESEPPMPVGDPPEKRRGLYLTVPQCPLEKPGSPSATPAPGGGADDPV

Row | Compound | inhibition [1] [%] | inhibition [2] [%] | MPE (Rattus norvegicus [3]) [%] | MPE (Rattus norvegicus [4]) [%] | MPE (Rattus norvegicus [5]) [%] | MPE (Rattus norvegicus [6]) [%] | MPE (Rattus norvegicus [7]) [%] | MPE (Rattus norvegicus [8]) [%] | MPE (Rattus norvegicus [9]) [%] | MPE (Rattus norvegicus [10]) [%] | MPE (Rattus norvegicus [11]) [%] | MPE (Rattus norvegicus [12]) [%] | MPE (Rattus norvegicus [13]) [%] | MPE (Rattus norvegicus [14]) [%] | also measured
1 | CC(C)Cc1cc(CNS(=O)(=O)c2c(F)cccc2F)nn1-c1ccccc1 | 69.3 | 45.1 | – | – | – | – | – | – | – | – | – | – | – | – | –
2 | CC(C)(C)n1nc(CNS(=O)(=O)c2ccccc2)cc1-c1ccccc1 | 10.4 | 55.5 | – | – | – | – | – | – | – | – | – | – | – | – | –
3 | COCC(=O)O[C@]1(CCN(C)CCCc2nc3ccccc3[nH]2)CCc2cc(F)ccc2[C@@H]1C(C)C [MIBEFRADIL] | – | – | 57.37 | 43.19 | 41.44 | 92.23 | 41.76 | 17.29 | 34.77 | 72.78 | 145.05 | 156.75 | 25.25 | 63.33 | –
4 | CC(C)Cc1cc(CNS(=O)(=O)c2ccccc2)nn1-c1ccccc1 | 63.9 | 61.4 | 236.08 | 101.52 | 36.45 | 68.26 | 30.91 | 45.95 | 81.73 | 64.01 | 169.88 | 416.59 | 103.9 | 74.17 | IC50 [15]: 21 µM; inhibition (Homo sapiens): 38.2%; Ratio (Rattus norvegicus [16]): 3; IC50 [17]: 5.65 µM; IC50 [18]: 5.8 µM; activity at 0.25 h, 10 µM (CYP2D6): 208%; remaining at 1 µM [19]: 13.9%; activity at 0.25 h, 10 µM (CYP2C9): 38.4%; activity at 0.25 h, 10 µM (CYP3A4): 69.6%; activity at 0.25 h, 10 µM (CYP1A2): 36.6%; Ratio (Rattus norvegicus [20]): 3
5 | CC(C)Cc1cc(CNS(=O)(=O)c2cccc(Cl)c2)nn1-c1ccccc1 | 55.7 | 57.6 | – | – | – | – | – | – | – | – | – | – | – | – | –
6 | CC(C)Cc1cc(CNS(=O)(=O)CCc2ccccc2)nn1-c1ccccc1 | 68.6 | 70.5 | 7 | 11.27 | -7.3 | -10.34 | -4.68 | -3.8 | 9.07 | -12.82 | 7.05 | -34.45 | 3.08 | 3.08 | inhibition (Homo sapiens): 42.2%; IC50 [17]: 12.4 µM; IC50 [18]: 14.6 µM; activity at 0.25 h, 10 µM (CYP2D6): 45.2%; remaining at 1 µM [19]: 88.2%; activity at 0.25 h, 10 µM (CYP2C9): 45.2%; activity at 0.25 h, 10 µM (CYP3A4): 38.7%
7 | NCC1(CC(=O)O)CCCCC1 [GABAPENTIN] | – | – | – | – | 56.94 | – | 45.28 | 11.03 | 80.51 | – | – | – | 44.01 | 43.66 | –
8 | Cc1ccc(F)c(S(=O)(=O)NCc2cc(CC(C)C)n(-c3ccccc3)n2)c1 | 70 | 54.9 | – | – | – | – | – | – | – | – | – | – | – | – | –
9 | CC(C)(C)n1nc(CNS(=O)(=O)c2ccccc2)cc1-c1cccc(F)c1 | 53.5 | 51.5 | – | – | – | – | – | – | – | – | – | – | – | – | –
10 | Cc1ccc(S(=O)(=O)NCc2cc(CC(C)C)n(-c3ccccc3)n2)cc1 | 62.2 | 57.3 | – | – | – | – | – | – | – | – | – | – | – | – | –
